Assay results from publication PMC3475454 (Bioscience Reports, 2012).

Assays:
[1] = tested on: firefly luciferase; conditions: cited from earlier work
[2] = target: T1, firefly luciferase (Photinus pyralis, UniProt P08659); test: Firefly luciferase activity assay in cell lysates, compound added to lysate; assay type: biochemical; conditions: for IC50: IC50 for firefly luciferase inhibition
[3] = target: Renilla luciferase (Renilla reniformis, UniProt P27652); test: Renilla luciferase activity assay in cell lysates; assay type: biochemical; conditions: 20 μM added to lysates of Hepa1c1c7, 70.4 and 55.1c cells
Summary of the method: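 Hepa1c1c7, 70.4 and 55.1c cells were transfected with CMV-driven Renilla luciferase plasmid. After 24 h, cells were lysed in passive lysis buffer. 20 μM test compound (1% v/v of 2 mM DMSO stock) was added to the lysate 5 min before reading. Luminescence was read for 10 s; n=3 and 4.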

[4] = tested on: Gaussia luciferase; test: Gaussia luciferase activity assay in cell culture supernatant; assay type: biochemical; conditions: 20 μM, Hepa1c1c7, 70.4 and 55.1c cells
Summary of the method: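 Hepa1c1c7, 70.4 and 55.1c cells were transfected by Lipofectamine 2000 with an AP-1-responsive Gaussia luciferase vector. After 24 h, culture supernatant was taken. 20 μM test compound (1% v/v of 2 mM DMSO solution) was added 5 min before reading. Luminescence was read for 10 s; n=3 and 4.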

[5] = target: T1, firefly luciferase; test: Firefly luciferase reporter; assay type: cell-based; conditions: 20 μM; for Firefly luciferase inhibition in cells: stably transfected cell lines
Summary of the method: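 Stably STF-transfected 70.4- and 55.1c-derived mouse hepatoma clones, with G418 removed at plating, were exposed in culture to 20 μM test compound (0.1% DMSO) for 1 h or 24 h. Cells were lysed in passive lysis buffer. Signal was normalised to Alamar Blue vitality and expressed as % untreated; n=3 and 4.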

[6] = target: T1, firefly luciferase; test: Monitoring of firefly luciferase in living cells with D-luciferin-ethylester; assay type: cell-based; conditions: 20 μM, 30 min pre-incubation, 70.4 K15 and 55.1c K65 cells
Summary of the method: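 Living 70.4 K15 and 55.1c K65 cells stably expressing firefly luciferase were pre-incubated for 30 min in medium with 20 μM test compound (37°C, 5% CO2) and then washed with PBS. After 5 min, signal was read on a plate reader over 4 min or on a CCD camera over 8 min; n=4.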

[7] = tested on: β-catenin target genes Axin2 and Gpr49; test: Real-time RT-PCR of β-catenin target genes; assay type: cell-based, mouse; conditions: 20 μM, 24 h
[8] = target: T1, firefly luciferase; test: Inhibition of pure commercially available firefly luciferase; assay type: biochemical; conditions: 10 μM, different enzyme concentrations
Summary of the method: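 Purified commercial firefly luciferase was prepared as a stock of 1 mg/ml in luciferase assay buffer lacking ATP and D-luciferin, supplemented with 0.1% BSA. Several enzyme concentrations were assayed with 10 μM test compound. Values are means of two experiments.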

[9] = target: T2, Ultra-Glo luciferase (Photuris pensylvanica, UniProt Q27757); conditions: ref Promega Corporation web page; cited from earlier work
T2 sequence (Q27757 1-545): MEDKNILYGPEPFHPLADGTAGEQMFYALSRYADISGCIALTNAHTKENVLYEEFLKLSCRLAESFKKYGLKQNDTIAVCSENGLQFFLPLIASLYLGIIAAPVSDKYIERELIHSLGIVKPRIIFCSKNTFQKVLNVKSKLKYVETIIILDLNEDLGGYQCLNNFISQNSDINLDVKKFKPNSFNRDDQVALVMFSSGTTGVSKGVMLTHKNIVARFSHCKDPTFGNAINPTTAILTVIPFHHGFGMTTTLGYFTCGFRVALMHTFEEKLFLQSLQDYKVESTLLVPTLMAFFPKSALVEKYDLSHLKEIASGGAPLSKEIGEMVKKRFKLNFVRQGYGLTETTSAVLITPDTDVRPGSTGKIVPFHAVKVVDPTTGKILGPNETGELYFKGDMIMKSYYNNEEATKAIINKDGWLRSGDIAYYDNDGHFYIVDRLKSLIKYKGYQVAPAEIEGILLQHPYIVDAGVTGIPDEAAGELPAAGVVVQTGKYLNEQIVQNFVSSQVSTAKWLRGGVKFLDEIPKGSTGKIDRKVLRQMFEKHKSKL

T1 sequence (P08659 whole entry): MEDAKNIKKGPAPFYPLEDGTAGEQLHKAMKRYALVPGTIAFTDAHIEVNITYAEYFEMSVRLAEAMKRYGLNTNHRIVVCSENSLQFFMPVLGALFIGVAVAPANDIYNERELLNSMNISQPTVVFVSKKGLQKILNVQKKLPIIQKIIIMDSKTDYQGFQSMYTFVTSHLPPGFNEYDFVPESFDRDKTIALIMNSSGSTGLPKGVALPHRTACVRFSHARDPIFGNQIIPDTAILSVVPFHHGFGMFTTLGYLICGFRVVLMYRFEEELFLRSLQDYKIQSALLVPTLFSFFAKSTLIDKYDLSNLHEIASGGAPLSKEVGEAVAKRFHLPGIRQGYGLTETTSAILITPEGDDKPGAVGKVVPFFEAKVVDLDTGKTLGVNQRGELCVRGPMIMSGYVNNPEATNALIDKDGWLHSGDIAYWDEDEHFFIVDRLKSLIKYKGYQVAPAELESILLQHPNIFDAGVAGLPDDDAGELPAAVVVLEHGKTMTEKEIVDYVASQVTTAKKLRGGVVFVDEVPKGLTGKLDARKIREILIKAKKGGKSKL
Chain of Renilla luciferase (P27652 whole entry): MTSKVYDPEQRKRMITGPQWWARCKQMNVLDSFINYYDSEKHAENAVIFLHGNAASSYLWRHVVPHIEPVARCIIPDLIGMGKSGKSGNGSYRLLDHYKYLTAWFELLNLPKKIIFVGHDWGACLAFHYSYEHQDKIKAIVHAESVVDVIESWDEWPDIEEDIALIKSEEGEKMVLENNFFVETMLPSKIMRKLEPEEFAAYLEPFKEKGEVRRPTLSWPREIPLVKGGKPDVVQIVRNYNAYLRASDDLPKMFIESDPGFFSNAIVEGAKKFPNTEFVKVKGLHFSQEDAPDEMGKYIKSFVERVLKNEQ

For `Cc1cccc(/C=C/c2ccccc2)n1` [SIB-1893], the “Efficacy of firefly luciferase inhibition” value ([1]; compared with NFκBAI4) is given as “somewhat lower efficacy”.
For `COc1ccc(/C=C/c2ccccc2F)cc1` [NFκBAI4, (E)-2-fluoro-4′-methoxystilbene], the “Decay of the luminescence signal” value ([2]; 1 μM, coenzyme A-free buffer, 9 min, compared with untreated lysate) was “somewhat less pronounced”, the “Quenching of remnant firefly signal by Renilla buffer” value ([2]; 20 μM added to Renilla buffer) was “further improved” and the “Inhibition of firefly luciferase signals” value ([2]; 20 μM added to lysates of untreated transiently transfected Hepa1c1c7, 70.4 and 55.1c cells) was “strongly inhibited”. It also gave an IC50 ([2]; lysate of 55.1cSTF K53 cells) of 0.95 µM, an IC50 ([2]; lysate of 55.1cSTF K65 cells) of 1.42 µM and an IC50 ([2]; lysate of 70.4STF K15 cells) of 0.85 µM. For the same compound, the IC50 ([2]; lysate of 70.4STF K31 cells) was 0.88 µM, the IC50 ([2]; reaction buffer without coenzyme A, results not shown) was ~1 µM and the “Mechanism of inhibition with respect to ATP and D-luciferin” value ([2]; varied ATP and D-luciferin, mixed hyperbolic fit) was “non-competitive”. The “Effect on Renilla luciferase” value [3] was “not affected”, the “Effect on Gaussia luciferase” value [4] was “not affected” and the “Duration of firefly luciferase inhibition in living cells” value [5] was > 24 h. For the same compound, the “Firefly luciferase inhibition in cells” value ([5]; 1 h incubation) was “strongly inhibited”, the “Luminescence of STF firefly luciferase reporter” value ([5]; 24 h, transiently transfected Hepa1c1c7, 70.4 and 55.1c cells) was “strong decrease of luminescence” and the “Firefly luciferase inhibition in cells” value ([5]; 24 h incubation) was “still pronounced”. The “Firefly luciferase inhibition in cells” value ([5]; 48 h incubation) was “still visible in 70.4-derived, but not in 55.1c-derived, cell lines”, the “Firefly luciferase activity in living cells” value [6] was “effectively inhibits” and the “mRNA levels of Axin2 and Gpr49” value [7] was “not accompanied by a decrease in mRNA levels”. The “Inhibition of pure firefly luciferase” value [8] was “also inhibited”.
In the case of `Oc1ccc(/C=C/c2cc(O)cc(O)c2)cc1` [Resveratrol, 3,5,4′-trihydroxy-trans-stilbene], the “Firefly luciferase inhibition in cells” value ([5]; 1 h incubation) is given as “weaker”, the “Firefly luciferase inhibition in cells” value ([5]; 24 h incubation) is given as “disappeared in all cell lines” and the “Mechanism of inhibition with respect to ATP and D-luciferin” value [1] is given as “non-competitive”. For the same compound, the “Resistance of Ultra-Glo luciferase against inhibition” value [9] was “more resistant”.
